High-throughput results from PubChem BioAssay.
Most compounds without a hit are left out; they make up all but 1.8% or so of the library.
KLK5 inh: kallikrein 5 (human) inhibition; Q9Y337; recombinant hK5, fluorogenic AMC substrate cleavage; inhibition, % at 5 µM; 210,000 tested, 0.59% active; AID 873;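 active = inhibition of 40% or more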;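 note: 0% = enzyme controls without compound and 100% = no-enzyme blanks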
Target sequence (Q9Y337 67-293 limits assumed): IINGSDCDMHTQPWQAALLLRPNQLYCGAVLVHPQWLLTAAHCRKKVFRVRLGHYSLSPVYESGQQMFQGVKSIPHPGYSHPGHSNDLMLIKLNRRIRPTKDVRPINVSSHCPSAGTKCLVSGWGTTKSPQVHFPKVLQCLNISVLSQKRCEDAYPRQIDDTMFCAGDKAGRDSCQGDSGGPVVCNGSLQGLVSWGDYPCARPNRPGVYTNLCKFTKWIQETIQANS
FXIa inh 1536: factor XIa (human) inhibition; P03951; purified FXIa, Boc-Glu-Ala-Arg-AMC fluorogenic substrate; inhibition, % at 5 µM; 220,000 tested, 0.14% active;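 active = inhibition of at least 40%; inactive = inhibition below 40%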;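 note: fluorescence of freed AMC excited at 355 nm; 0% = enzyme without compound and 100% = no enzyme blank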
Wee1 stabilizer: inhibitors of human Wee1 degradation | P30291 | HeLa Luc-Wee1K328M stability, luciferase luminescence; 100% = proteasome inhibitor MG132 effect | reporter increase, % at 5 µM | 220,000 tested, 1.2% active;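 active = activation above the mean of all tested compounds plus 3 SD, set per screening run, cut at about 8.8% in these data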;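 note: cells exposed to compound for 20 h before luminescence read; 0% = DMSO alone and 100% = MG132 at 30 µM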
FXIIa inh: blocks human coagulation factor XIIa protease activity | 220,000 tested, 0.3% active | AID 800 | purified FXIIa, Boc-QGR-AMC fluorogenic substrate, 2 h | inhibition, % at 5 µM; in the data active = inhibition above about 40%;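 note: 0% = enzyme with no compound and 100% = blank without enzyme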
Platelet DG rel: platelet dense granule release activity; human platelet-rich plasma, SFLLRN dense granule ATP release, luminescence; inhibition, %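 (compounds screened at 7.5 µM in platelet-rich plasma)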; 300,000 tested, 0.22% active; AID 1663;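 active = mean replicate score, as percent of positive control, at or above 50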
thrombin 1536: blocks human thrombin protease activity; P00734; alpha-thrombin, Boc-VPR-AMC fluorogenic substrate cleavage; inhibition, % at 5 µM; 220,000 tested, 0.26% active; AID 1046;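 active = inhibition at or above 40%; inactive = inhibition below 40%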;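 note: 0% = enzyme with no compound and 100% = wells without enzyme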
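System: Human alpha-thrombin protein | Medium: pH 7.5 Tris (50 mM) with NaCl 150 mM, Tween 20 0.05% | Times: Enzyme reaction carried out at room temperature | Detection: AMC fluorescence, 355/460 nm | Evaluation: Percent inhibition scaled between no-compound controls and no-enzyme blanks | Benchmarks: Enzyme without compound as high, wells lacking enzyme as low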
* hit, by the source's call; i = inactive; . = not tested or not shown.

SMILES | KLK5 inh | FXIa inh 1536 | Wee1 stabilizer | FXIIa inh | Platelet DG rel | thrombin 1536
COc1ccc(CC(=O)NC(C)c2nnc(SCC(=O)Nc3ccccc3)n2C)cc1 (stereo not drawn) | -19.3 | -3.9 | -3.1 | -7.2 | 10.8 | 2.4
Cc1cc(Cl)c(S(=O)(=O)NCc2ccncc2)cc1OCC(N)=O | 54.1* | -0.1 | -1.1 | 3.5 | . | 9.0
CCCCS(=O)(=O)c1sc2nc3c(cc2c1N)CCCC3 | 42.2* | 3.3 | -3.0 | 15.9 | 0.9 | 13.9
O=C(Nc1ccc(Cl)c(S(=O)(=O)N2CCOCC2)c1)c1cn2ccccc2n1 | 0.0 | 0.8 | 1.0 | 8.6 | -3.5 | -3.3
Cc1nn(-c2ccc3ccccc3c2)c(=O)c2ccccc12 | 2.6 | -1.3 | 5.3 | 3.4 | 0.2 | -1.9
O=C(Nc1ccccc1)c1cccc(N2C(=O)CCC2=O)c1 | 63.5* | 11.4 | 6.8 | 16.8 | -2.3 | 19.2
CS(=O)(=O)N1CCN(Cc2ccc([N+](=O)[O-])cc2)CC1 | 50.8* | 33.3 | -1.7 | 36.6 | 1.4 | 9.6
CSc1ccccc1OCc1cc(C(=O)N2CCC[C@H]2C(N)=O)no1 | . | . | . | . | -8.2 | .
O=c1[nH]nc(Cc2ccc(Cl)cc2Cl)c2ccccc12 | 3.3 | 3.1 | 2.1 | -5.1 | . | -0.4
CCOC(=O)CN(c1cccc(C(C)=O)c1)S(C)(=O)=O | 44.0* | -5.0 | -3.2 | 20.3 | 7.6 | 6.2
CCC(CO)NC1=C([N+](=O)[O-])C(=O)CC(C)(C)C1 (stereo not drawn) | 49.7* | 17.8 | 2.6 | 18.0 | 1.5 | 14.9
c1ccc(C2CCC(N3CCN(c4ccccc4)CC3)CC2)cc1 (stereo not drawn) | . | . | . | . | -6.4 | .
Cc1cc(C)n2nc(S(=O)(=O)NC3CCCCC3)nc2n1 | 0.4 | 5.3 | -1.7 | 15.0 | 0.5 | 1.1
CCCC(=O)N=C1SC2CS(=O)(=O)CC2N1c1ccc(CC)cc1 (stereo not drawn) | -8.6 | 26.3 | 0.8 | 41.4* | -0.4 | -6.4
COc1cc(/C=N/n2nnnc2N)ccc1OCC(N)=O | . | . | . | . | 0.6 | .
CCCOc1cccc(C2C(C(=O)c3ccc(C)o3)=C(O)C(=O)N2c2nc(C)c(C(C)=O)s2)c1 (stereo not drawn) | . | . | . | . | 10.0 | .
CCN1CCN(C(=O)CSc2cc(=O)n(CC)c3ccccc23)CC1 | 5.5 | -3.5 | -2.0 | 5.8 | -4.2 | 0.7
COC(=O)c1cc(C(=O)OCC(=O)NC2CCCC2)cc([N+](=O)[O-])c1 | . | . | . | . | 2.1 | .
O=c1[nH]nc(Cc2ccc(Cl)cc2)c2ccccc12 | 53.9* | -0.2 | 0.8 | 4.7 | . | 21.3
COCCn1c(=O)[nH]c2cc(C(=O)NCCN3CCN(c4ccccc4)CC3)ccc2c1=O | 14.7 | 3.6 | 11.0* | 14.5 | -0.4 | -2.9
O=S(=O)(c1ccccc1)N1CCN(c2nnnn2-c2ccccc2)CC1 | 63.1* | 4.3 | -1.1 | 31.2 | -2.8 | 16.2
O=C(CNC1CCCCCC1)Nc1ccccc1N1CCOCC1 | 3.3 | 3.4 | 1.5 | 5.4 | 1.8 | -0.7
C/C(O)=C(/C=Nc1ccccc1)C(=O)Nc1ccccc1 | 0.8 | -1.4 | -1.0 | 8.7 | 11.8 | .
Cc1cc(C)n(CC(O)COc2ccc(Cl)cc2Cl)n1 (stereo not drawn) | . | . | . | . | 5.7 | .
CC(C)c1ccc(C(=O)NC2=NCCS2)cc1 | -12.5 | -7.0 | 5.5 | -2.0 | -1.3 | -11.2
SMILES | KLK5 inh | FXIa inh 1536 | Wee1 stabilizer | FXIIa inh | Platelet DG rel | thrombin 1536
CCCCCCC(=O)N/N=C(\C)Cc1ccccc1 | -26.6 | -10.3 | -2.6 | -2.0 | -3.6 | -7.8
CN(Cc1ccccc1)C(=O)C1CCCN(Cc2cccc(Cl)c2)C1 (stereo not drawn) | 0.9 | 0.3 | -1.6 | 10.6 | -2.4 | -0.2
NS(=O)(=O)c1cccc(NC(=O)COC(=O)c2cc(-c3ccc(Cl)cc3)nc3ccccc23)c1 | -7.6 | 2.1 | 9.0* | 10.3 | 0.2 | -12.8
COc1ccc2cc(C(=O)NCc3ccco3)c(=O)oc2c1 | -36.6 | 0.7 | -0.1 | 15.7 | 16.3 | 1.4
Oc1ccc(/C=N/Nc2nc(-c3cccnc3)nc3ccccc23)c(O)c1 | 39.6 | 42.4* | -2.1 | 25.2 | 12.4 | 6.6
COCCNC(=O)c1cc(-c2cccc(OC)c2)on1 | -23.7 | 0.6 | 4.9 | 14.5 | -7.3 | -0.8
O=C(NCc1ccco1)c1cc2ccc(O)cc2oc1=O | i | -35.8 | -1.3 | -73.0 | 70.3* | -35.7
